Apaf1 activ = activators of human Apaf-1 apoptosome. O14727. Apaf-1 apoptosome caspase-3 activation, DEVD-Rh110 fluorescence; hits give low values. activity change, negative = activation, % at 20 µM. 0.31% of 330,000 active. AID 489031;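 active means activity change at or below -40% at 20 µM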
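System: Reconstituted apoptosome of Apaf-1, cytochrome c, caspase-9, procaspase-3 | Reagent: dATP, cytochrome c, and (Z-DEVD)2-Rh110 caspase-3 substrate | Times: 30 min compound preincubation and 50 min reaction, both room temperature | Detection: Caspase-3-released Rh110 fluorescence, 540 nm emission, 480 nm excitation | Measure: Caspase-3 activity via Apaf-1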
Rh110 act interf = Rh110 signal interference in Apaf-1 activator counter-screen; 980 tested, under 10 active; shares compounds with Apaf1 activ; fluorescence interference (activity change), % at 20 µM, hits read low; Rh110 fluorescence interference, quenched caspase reaction, Ex480/Em540;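 active means mean activity change at or below -40% when tested at 20 µM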
Apaf-1 act conf = Apaf-1 (human) activation, single-dose confirmed; shares compounds with Apaf1 activ; reconstituted apoptosome caspase-3 activity, DEVD-Rh110 fluorescence; hits give low values; activity change, negative = activation, % at 20 µM; 5% of 980 active;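 active means mean activity change at or below -40%, meaning activation of 40% or more, at 20 µM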
Fluor interf act = shows fluorescence interference in the Apaf-1 activator assay format; shares compounds with Apaf1 activ; fluorescence interference counterscreen; EC50, µM; 55 tested, under 10 active; call rule not given here
Numbers without * were called inactive. These entries were drawn from the full list.

SMILES | Apaf1 activ | others
Cc1cnc(C(=O)Nc2ccc(C)c(S(=O)(=O)N(C)C)c2)cn1 | -46.7* | Rh110 act interf=7.7;Apaf-1 act conf=9.4
NC(=S)NNc1cccc2cccnc12 | 76.3
O=c1ccc2cc3c([nH]c4ccc(Br)cc43)oc-2c1O | 85.3
CCOC(=O)C1=C(CN2CCN(c3ccc(F)cc3)CC2)NC(=O)NC1c1cccs1 (configuration not stated) | 41.2
CC(C)C[C@@H]1CN=C(N)N1C[C@@H]1CCCN1C[C@H](C)N1C[C@@H](Cc2ccccc2)N(CCCC2CCCC2)C1=N | 54.6
O=C(O)CC1S/C(=N/N=C/c2ccc(-c3ccc(Cl)cc3[N+](=O)[O-])o2)NC1=O (configuration not stated) | 52.1
O=C(CNc1cccc2ccccc12)N/N=C/C(Br)=C/c1ccccc1 | 64.9
Cc1ccc(OCC(=O)N/N=C\c2c(C)n(C)c3ccccc23)c([N+](=O)[O-])c1 | 42.0
CN1CCN(c2ccc(S(=O)(=O)N3CCCCC3)cc2NC(=O)c2ccc3ccccc3c2)CC1 | -154.8* | Rh110 act interf=4.2;Apaf-1 act conf=7.6
Cc1[nH]n(-c2ccccc2)c(=O)c1/C=N/NC(=O)c1cccc([N+](=O)[O-])c1 | 55.7
CSc1ccccc1NC(=O)CN(C)C(=O)c1ccc2c(c1)OCCO2 | -74.5* | Rh110 act interf=7.3;Apaf-1 act conf=5.3
Cc1ccc2[nH]c3c(c2c1)CN(C(=O)CN1CCCc2ccccc21)CC3 | 78.5
O=C(c1ccco1)[C@@H]1[C@@H]2C(=O)N(c3ccc(F)cc3)C(=O)[C@@H]2C2c3ccccc3C=CN21 (some centres not stated) | 82.5
Cc1[nH]n(-c2ccc([N+](=O)[O-])cc2)c(=O)c1/C=N/N1CCOCC1 | 44.5
COc1cc(N)c(Cc2nccc3cc(OC)c(OC)cc23)cc1OC | 47.5
COC(=O)CCC(=O)OC1(C)C(=O)C=C2C=C(C3CC3)N(CCN3CCOCC3)C=C2C1=O (configuration not stated) | 46.2
C#CCOCCOCCOCCNc1nc(N2CCN(C(=O)CCCCCCCCCCNC(=O)[C@H](CCCCN)n3cc(CCO)nn3)CC2)nc(N2CCN(C(=O)CCCCCCCCCCNC(=O)[C@@H]([C@H](C)O)n3cc(C)nn3)CC2)n1 | 59.2
CS(=O)(=O)N(CC(=O)Nc1ccccc1C(=O)N1CCOCC1)c1cccc(F)c1 | -57.3* | Rh110 act interf=3.5;Apaf-1 act conf=-0.8
COC(=O)c1ccc(-c2ncc(-c3cccc4ccccc34)o2)cc1 | 41.8
C#CCOCCOCCOCCNc1nc(N2CCN(C(=O)CCCCCCCCCCNC(=O)[C@H]([C@@H](C)CC)n3cc(CCCCCN)nn3)CC2)nc(N2CCN(C(=O)CCCCCCCCCCNC(=O)[C@H]([C@@H](C)CC)n3cc(CCCCN=C(N)N)nn3)CC2)n1 | 71.5
CC(=O)Nc1ccc(N2CC(C)(C)C2=O)cc1 | -58.1* | Rh110 act interf=5.8;Apaf-1 act conf=11.5
COCCn1c(N)c(C#N)c2nc3ccccc3nc21 | 51.7
Cc1cccc2cc(C(c3nnnn3CC3CCCO3)N3CCc4ccccc4C3)c(=O)[nH]c12 (configuration not stated) | 78.6
CCCN(CC(=O)Nc1ccccc1OC)C(=O)CSc1ccc(Br)cc1C | 57.3
COc1cccc(-c2cc(C(=O)N3CCN(c4ccc(F)cc4)CC3)no2)c1 | -69.0* | Rh110 act interf=-1.2;Apaf-1 act conf=16.0
SMILES | Apaf1 activ | others
CC(=O)CC(c1ccccc1)c1c(O)c2ccccc2oc1=O (configuration not stated) | 3.9
Cc1ccc(NC(=O)CSc2nc3ccccc3c(=O)n2CCCN2CCCCC2)cc1C | 54.9
COC(=O)Cn1cnc2c(cnn2-c2ccccc2)c1=O | -196.9* | Rh110 act interf=1.0;Apaf-1 act conf=7.0
CC(Nc1cccc2ccccc12)C(=O)N/N=C/c1ccccn1 (configuration not stated) | 95.3
[O-][n+]1cccc2c(Br)cc(Br)c(O)c21 | 72.9
CCN(CC)c1ccc(N=Cc2ccccc2[N+](=O)[O-])cc1 | 62.0
CN[C@H]1CC[C@@H](c2ccc(Cl)c(Cl)c2)c2ccccc21 | 50.0
COc1cccc(N2C(=O)CC(Nc3ccc(N4CCOCC4)cc3)C2=O)c1 (configuration not stated) | -393.1* | Rh110 act interf=0.6;Apaf-1 act conf=15.7
Cc1ccc(N=Nc2c(N)[nH]n3c(=O)cc(-c4ccccc4)nc23)cc1 | 54.9
CCC(CO)Oc1cc(NCc2cccc(C)c2)c2ncn(C(C)C)c2c1 (configuration not stated) | 54.2
CC1CCN(CCc2nc3cc(NC(=O)COc4ccccc4)ccc3n2C)CC1 | 52.4
O=C1NCN(c2ccccc2)C12CCN(CCCC(c1ccc(F)cc1)c1ccc(F)cc1)CC2 | 54.7

Compound activity: PubChem, Sanford-Burnham Center for Chemical Genomics
